The species named for data set [1] is Bos taurus. In words: Binding affinity to calf thymus duplex DNA assessed as decrease in intensities of maximum absorption at 50 uM by spectrophotometric titration analysis.
The species entered for data set [2] is Bos taurus. Kind of data set: Binding affinity to calf thymus duplex DNA by UV-visible spectra analysis.
Data set [3] relates to A549. Kind of data set: Photocytotoxicity against human A549 cells assessed as decrease in cell viability at 500 to 5000 nM preincubated for 1 hr followed by 0.77 mW/cm2 white light irradiation measured after 24 hrs by MTT assay. The data set is classed as functional, cell-based. Conditions: TDE = time-dependent effect. In outline: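 A549 cells (1×10^4/well), plated overnight, given compound for 1 h in serum-free medium, washed twice with PBS, irradiated 0.5, 1, 2 or 4 h at 0.77 mW/cm² (37 °C, 5% CO₂), then 24 h in regular medium; MTT 0.5 mg/mL for 6 h, formazan dissolved in 0.01 N HCl/10% SDS, A550.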

Data set [4] deals with A549. Kind of data set: Induction of apoptosis in human A549 cells assessed as accumulation at subG1 phase at 5 to 50 uM preincubated for 1 hr followed by 0.77 mW/cm2 white light irradiation for 80 mins measured after 24 hrs by propidium iodide staining based flow cytometry relative to control. It is filed as functional. A digest of the protocol:
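Cells exposed 1 h to compound (5-50 µM; vehicle 0.1% DMSO), washed, then irradiated (0.77 mW/cm²) for 0, 30 or 80 min; after serum addition kept 24 h. PI/RNase A staining in hypotonic 0.1% citrate-0.1% Triton X-100, 30 min, 37 °C; sub-G1 peak by flow cytometry, debris gated out, ≥2×10^4 cells; five replicates, mean ± SEM.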
(In general: Flow cytometry measures light scatter and fluorescence of single cells or particles in a stream.)

The subject of data set [5] is A549. Kind of data set: Induction of morphological changes in human A549 cells assessed as changes in cell outline preincubated for 1 hr followed by 0.77 mW/cm2 white light irradiation for 80 mins measured after 24 hrs by phase contrast microscopy. It is filed as functional, cell-based. A digest of the protocol: (§1)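 A549 cells (1×10^5/well) on coverslips given vehicle (0.1% DMSO) or compound (0.625, 1.25, 2.5 µM) for 1 h, then irradiated 80 min (0.77 mW/cm²); kept 24 h in regular medium and examined unstained by phase-contrast microscopy (40× objective); representative fields imaged; experiments done three times.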

In data set [6] the test system is A549. In words: Induction of morphological changes in human A549 cells assessed as irregular disruptions in optical diffraction halo preincubated for 1 hr followed by 0.77 mW/cm2 white light irradiation for 80 mins measured after 24 hrs by phase contrast microscopy. It is filed as functional, cell-based. A digest of the protocol:
as §1

Data set [7] relates to A549. Kind of data set: Induction of morphological changes in human A549 cells assessed as cell shrinking up to 2.5 uM preincubated for 1 hr followed by 0.77 mW/cm2 white light irradiation for 80 mins measured after 24 hrs by phase contrast microscopy. The data set is classed as functional, cell-based. In outline:
as §1

Data set [8] deals with A549. Kind of data set: Induction of morphological changes in human A549 cells assessed as cells with blebbing membranes up to 2.5 uM preincubated for 1 hr followed by 0.77 mW/cm2 white light irradiation for 80 mins measured after 24 hrs by phase contrast microscopy. The data set is classed as functional, cell-based. A digest of the protocol: as §1
The test system of data set [9] is A549. Kind of data set: Induction of apoptosis in human A549 cells assessed as increase in caspase 3 activity at 2.5 uM preincubated for 1 hr followed by 0.77 mW/cm2 white light irradiation for 80 mins measured after 16 hrs by colorimetric method relative to control. It is filed as functional. A digest of the protocol:
(§2)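 A549 cells (1×10^6) given compound 2.5 µM for 1 h, then light 80 min; caspase activities measured at 16 h in whole-cell extracts with kits, colorimetric for caspase-3 and fluorimetric for caspase-8; untreated photo-exposed cells as control; five replicates, mean ± SEM.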

Data set [10] relates to A549. Kind of data set: Induction of apoptosis in human A549 cells assessed as increase in caspase 8 activity at 2.5 uM preincubated for 1 hr followed by 0.77 mW/cm2 white light irradiation for 80 mins measured after 16 hrs by fluorimetric method relative to control. The data set is classed as functional. A digest of the protocol:
as §2

The test system of data set [11] is A549. In words: Induction of apoptosis in human A549 cells assessed as increase in caspase 9 activity at 2.5 uM preincubated for 1 hr followed by 0.77 mW/cm2 white light irradiation for 80 mins measured after 16 hrs in presence of caspase-9 inhibitor Z-LEHD-FMK by immunoblot analysis. The data set is classed as functional, cell-based. (Immunoblotting shows a protein as a band on a membrane.)

The test system of data set [12] is A549. Kind of data set: Induction of apoptosis in human A549 cells assessed as pro-caspase 3 level at 2.5 uM preincubated for 1 hr followed by 0.77 mW/cm2 white light irradiation for 80 mins measured after 4 hrs by immunoblot analysis relative to control. The data set is classed as functional. A digest of the protocol:
(§3)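 Whole-cell extracts from A549 cells (1×10^6) treated with 0 or 2.5 µM compound, photo-exposed 80 min, lysed in Tris pH 7.4/NaCl/EDTA/Triton with protease inhibitors; 30 µg protein on 12% SDS-PAGE, nitrocellulose, milk block, caspase-3 antibody overnight 4 °C, HRP secondary, chemiluminescence; band ratio to normal control (=1) after loading-control normalisation.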

In data set [13] the test system is A549. Kind of data set: Induction of apoptosis in human A549 cells assessed as decrease in pro-caspase 3 level at 2.5 uM preincubated for 1 hr followed by in 0.77 mW/cm2 white light irradiation for 80 mins by immunoblot analysis. The data set is classed as functional, cell-based. Conditions: TDE = time-dependent effect. A digest of the protocol:
as §3

Data set [14] has as its system A549. Kind of data set: Induction of apoptosis in human A549 cells assessed as pro-caspase 3 level at 2.5 uM preincubated for 1 hr followed by 0.77 mW/cm2 white light irradiation for 80 mins measured after 16 hrs by immunoblot analysis relative to control. It is filed as functional. In outline:
as §3

Data set [15] concerns A549. Kind of data set: Induction of apoptosis in human A549 cells assessed as pro-caspase 3 level at 2.5 uM preincubated for 1 hr followed by 0.77 mW/cm2 white light irradiation for 80 mins measured after 24 hrs by immunoblot analysis relative to control. It is filed as functional. A digest of the protocol:
as §3

The nature of data set [16]: Induction of apoptosis in human A549 cells assessed as caspase 3 activation at 2.5 uM preincubated measured after 24 hrs under dark condition by immunoblot analysis. The data set is classed as cell-based. Conditions: a549, 24 h.
Data set [17] can be described thus: Cell cycle arrest in human A549 cells assessed as accumulation at subG1 phase at 2.5 uM preincubated for 1 hr followed by 0.77 mW/cm2 white light irradiation for 80 mins measured after 24 hrs in presence of 50 uM of beta-carotene by propidium iodide staining based flow cytometry (reference value: 8.2 +/- 1.1%). The data set is classed as functional.
Data set [18] is described as follows: Cell cycle arrest in human A549 cells assessed as accumulation at subG1 phase at 2.5 uM preincubated for 1 hr followed by 0.77 mW/cm2 white light irradiation for 80 mins measured after 24 hrs in presence of 100 uM of beta-carotene by propidium iodide staining based flow cytometry (reference value: 8.2 +/- 1.1%). It is filed as functional.
Data set [19] is described as follows: Photocytotoxicity against human L-132 cells at 50 uM using 0.77 mW/cm2 white light irradiation by MTT assay. The data set is classed as toxicity, cell-based. Conditions: l132, 50 µM.
Data set [20] can be described thus: Drug uptake in human A549 cells assessed as mean fluorescence intensity at 2.5 uM after 4 hrs by flow cytometry (reference value: 5.4 +/- 1.5). The data set is classed as ADME, cell-based. Conditions: a549, 4 h.
A short description of data set [21]: Drug uptake in human L-132 cells assessed as mean fluorescence intensity at 2.5 uM after 16 hrs by flow cytometry (reference value: 4.6 +/- 1.2). The data set is classed as ADME, cell-based. The note with it: l132, 16 h.
The nature of data set [22]: Cytotoxicity against human WI38 cells assessed as reduction in cell viability at 50 uM under dark condition by MTT assay. The data set is classed as toxicity, cell-based. The note with it: wi-38, 50 µM. (Tetrazolium assays rely on reduction of a dye to a coloured formazan, in cell work by metabolically active cells.)
Data set [23] is filed under the species Bos taurus. In words: Binding affinity to calf thymus duplex DNA assessed as decrease in intensities of maximum absorption at 50 uM by spectrophotometric titration analysis.

Activity calls are given as the source filed them. No cut-off for these calls is given here.

Turning to `CCC1=C(C)C2=C(C)c3c(C)c(CC)c(C)n3[B-](F)(F)[N+]2=C1/C=C/c1ccc(O[C@H]2O[C@H](CO)[C@@H](O)[C@H](O)[C@H]2O)cc1`, the outcome in [1], in [7], in [8], in data set [11] and in data set [23] was Active. This molecule also showed a Kb in data set [2] of 1.8 ×10⁴ /M. Moreover, the Activity entry in [3] was “Tde”; in data set [5], “Dose-dependent effect”; in [6], “Dose-dependent effect”; in data set [13] it was “Tde”; in data set [16] it was “Non-Toxic”; in [17], 51.8%. The values for the Activity in [18], in data set [19] and in [22] were 43.2%, 5 to 7% and “Non-Toxic”, respectively. Moreover, the “fold change (FC)” value in data set [4] is 5 - 6; in [9], 2.9; in data set [10], 6.2; in [12], 0.8; in data set [14], 0.6; in [15], 0.2. The Flu intensity in data set [20] is 66.2 to 68.9; in data set [21], 41.5.

For the origin of these results see ChEMBL document CHEMBL3865807, “Syntheses and photodynamic activity of some glucose-conjugated BODIPY dyes” (Eur J Med Chem, 2016).
